Bioassay records from PubChem BioAssay.
This is a sample that favours compounds with a hit; in the whole collection about 3.2% have one here.
ABHD4 inh: inhibitors of mouse ABHD4; 370,000 compounds, 0.54% hits; inhibition, % at 8.92 µM; Q8VD66; purified mABHD4, FP-Rh probe fluorescence polarization;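 active means inhibition exceeding the mean over every tested compound plus 3 SD, cut at about 30% in these data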
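Assay system: wild-type mouse ABHD4 protein; compound: single nominal dose of 8.92 µM, 0.89% DMSO final; schedule: 45 min + 60 min at 25 °C; measured by: FP readout, ex 525 nm / em 598 nm; evaluation: % inhibition of FP-Rh probe binding versus controls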
rCAG binder: molecules binding r(CAG) RNA repeats; r(CAG) RNA repeat, TO-PRO-1 dye displacement fluorescence; AID 651821; 370,000 compounds, 1.3% hits; inhibition, % at 3 µM;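 active means inhibition above the plate cutoff, the mean of all test compounds on that plate plus 3 SD, cut at about 35% in these data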;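 further: higher means more dye released from RNA so lower well fluorescence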
DAGLB inhibitor: diacylglycerol lipase beta (human) inhibition. Q8NCG7. HEK293T DAGLB membrane lysate, EnzChek fluorogenic substrate. inhibition, % at 5.17 µM. 340,000 compounds, 0.059% hits; in the data active means inhibition above about 34%
LEDGF integ inh: blocks HIV-1 LEDGF/p75-dependent DNA integration | 370,000 compounds, 0.64% hits | AID 743269 | TR-FRET IN-LEDGF/p75 DNA integration, Eu/Cy5 | inhibition, % at 3.7 µM;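 active means inhibition above the screen-wide mean plus 3 SD, cut at about 13% in these data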;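 further: signal is the Cy5 over europium emission ratio at 671 and 618 nm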
HTRA1 inh: inhibitors of human serine peptidase HTRA1. 340,000 compounds, 0.5% hits. inhibition, % at 5.96 µM. recombinant HTRA1, FP-rhodamine activity-based probe, fluorescence polarization. Q92743; in the data active means inhibition above about 36%
Target sequence (Q92743 whole entry, looked up): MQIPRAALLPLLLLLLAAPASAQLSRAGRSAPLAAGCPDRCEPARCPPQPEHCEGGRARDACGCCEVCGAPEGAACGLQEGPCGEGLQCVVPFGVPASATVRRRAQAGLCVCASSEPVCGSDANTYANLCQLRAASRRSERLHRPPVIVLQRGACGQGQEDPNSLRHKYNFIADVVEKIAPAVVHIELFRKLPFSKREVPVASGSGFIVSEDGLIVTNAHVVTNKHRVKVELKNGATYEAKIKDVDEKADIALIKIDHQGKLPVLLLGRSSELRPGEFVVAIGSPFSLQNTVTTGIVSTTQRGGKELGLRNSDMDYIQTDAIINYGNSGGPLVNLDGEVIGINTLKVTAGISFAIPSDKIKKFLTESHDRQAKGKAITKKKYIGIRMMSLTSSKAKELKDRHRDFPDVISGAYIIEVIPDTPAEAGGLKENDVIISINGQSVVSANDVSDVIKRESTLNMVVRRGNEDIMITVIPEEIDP
PRMT1 inh: blocks human protein arginine methyltransferase 1 | Q99873 | 370,000 compounds, 1.3% hits | recombinant PRMT1, activity-based probe fluorescence polarization | inhibition, % at 2.79 µM;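 active means inhibition above about 21% made by adding two undisclosed values, limit read from the data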
PRMT1 inh conf: PRMT1 (human) inhibition, FP confirmation | inhibition, % at 2.79 µM | AID 687036 | recombinant His-PRMT1, activity-based probe fluorescence polarization | shares compounds with PRMT1 inh | 3,300 compounds, 42% hits;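 active means mean inhibition across replicates above the hit cutoff derived for the earlier primary screen, cut at about 22% in these data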
ABHD4 confirm: confirmation of mouse ABHD4 inhibitors; shares compounds with ABHD4 inh; purified mABHD4, FP-Rh probe fluorescence polarization; inhibition, % at 8.92 µM; 1,800 compounds, 55% hits;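 active means mean inhibition across replicates above the hit cutoff set in the primary screen, cut at about 30% in these data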
IN multimer act: counter-screen for LEDGF/p75 integration inhibitors: HIV-1 integrase multimerization activators; shares compounds with LEDGF integ inh; TR-FRET HIV-1 integrase multimerization, biochemical; activation, % at 7.7 µM; 2,000 compounds, 17% hits; AID 1053131; in the data active means activation above about 8.9%
TRFRET interf: counter-screen for LEDGF/p75 integration inhibitors: TR-FRET optical interference; shares compounds with LEDGF integ inh; TR-FRET optical interference counterscreen, HIV-1 IN multimerization; inhibition, % at 7.7 µM; 2,000 tested, under 10 active;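 active means inhibition above the mean over all tested compounds plus 3 SD, which no compound reached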
IN-LEDGF confirm: confirmation of HIV-1 LEDGF/p75-dependent integration inhibitors | shares compounds with LEDGF integ inh | TR-FRET LEDGF/p75-dependent HIV-1 integration, biochemical | AID 1053136 | 2,000 compounds, 36% hits | inhibition, % at 3.7 µM; in the data active means inhibition above about 14%
Numbers stand for hits; - = inactive; . = not tested or not shown; ! = not confirmed by another sample.

SMILES | ABHD4 inh | rCAG binder | DAGLB inhibitor | LEDGF integ inh | HTRA1 inh | PRMT1 inh | PRMT1 inh conf | others
COc1ccc2[nH]c(C)c(CCNCc3cccnc3)c2c1 | 34 | - | - | - | - | 120 | - | ABHD4 confirm=-
Nc1c2c(nc3ccccc13)CCN(Cc1ccccc1)C2 | - | - | - | - | - | 44.3 | -
O=c1[nH]c(=S)n(-c2ccc(Cl)cc2)c(O)c1C=Nc1ccc(N2CCOCC2)cc1 | 40 | - | - | - | - | - | . | ABHD4 confirm=-
CC(C)(C)NC(=S)N1CCn2cccc2C1c1cccnc1 (stereo unspecified) | - | - | - | - | - | - | .
Cc1ccccc1-n1c(O)c(C(c2ccncc2)c2c(O)n(-c3ccccc3C)c(=O)[nH]c2=O)c(=O)[nH]c1=O | - | - | - | - | - | - | .
O=C1NC(=O)N(CCc2ccc(F)cc2)C(=O)/C1=C/c1ccco1 | - | 74 | - | 80 | - | 35 | - | IN multimer act=-;TRFRET interf=-;IN-LEDGF confirm=16
S=P(N1CCCCCC1)(N1CC1)N1CC1 | - | - | - | - | - | 30.5 | -
CCn1cc(C=C2C(=O)N(C)C(=O)N(C)C2=O)c2ccccc21 | - | - | - | - | - | - | .
CN1CCC2(CC1)C(C#N)=C(N)NC(S)=C2C#N | - | - | - | - | - | 30.6! | -
Cc1cc(=O)oc2c(C)c(OCC(=O)N3CCN(Cc4ccccc4)CC3)ccc12 | - | - | - | - | - | - | .
COC(=O)C1=C(c2ccc(-c3ccccc3)c(F)c2)C[C@@H]2CC[C@H]1N2C(=O)NCCNC(C)=O | - | - | - | - | - | - | .
CCC1(O)CCC2C3CCC4=CC(=O)CCC4C3CCC21CC (stereo unspecified) | - | - | - | - | - | - | .
COc1ccc2c3c([nH]c2c1)C(C)=NCC3 | - | - | - | - | - | - | .
CCN(CC)c1ccc(N=Cc2c(O)n(-c3ccccc3C)c(=O)[nH]c2=O)cc1 | 64 | - | - | 28 | 60 | 28 | - | ABHD4 confirm=-;IN multimer act=-;TRFRET interf=-;IN-LEDGF confirm=-
O=C(NCC1=C(c2cccc3ccccc23)C[C@@H]2CC[C@H]1N2Cc1ccco1)c1cccs1 | - | - | - | - | - | - | .
COc1ccc(C2=NCC(=S)Nc3ccc(Cl)cc32)cc1Cl | - | - | - | - | - | 40.2 | -
O=c1[nH]c(=S)[nH]c(O)c1N=Nc1ccc(SC(F)F)cc1 | - | - | - | - | - | - | .
CN=C1CN(O)C(c2ccccc2)=c2cc(Cl)ccc2=N1 | - | - | - | - | - | - | .
COc1cc(C(O)CNC(C)C)cc(F)c1OC (stereo unspecified) | - | - | - | - | - | - | .
Cc1cccc(N=C2c3cc([N+](=O)[O-])ccc3-c3c2cc([N+](=O)[O-])cc3[N+](=O)[O-])c1 | - | - | - | - | - | - | .
CN1CCN(Cc2cc3c(cc2[N+](=O)[O-])OCO3)CC1 | - | - | - | - | - | - | .
COc1ccc2c(c1)C13CCCC[C@@H]1C(C2)N(C)CC3 (stereo partly specified) | - | - | - | - | - | 136 | -
CN1C(=O)C(=Cc2ccccc2OS(=O)(=O)c2ccccc2)C(=O)N(C)C1=O | - | - | - | - | - | 33.9 | -
CC[n+]1c(/C=C/C=C/c2ccc(N(C)C)cc2)sc2ccccc21 | - | - | - | - | - | - | .
CC1=NNC(=O)C1Br (stereo unspecified) | - | - | - | - | - | 50 | 74
SMILES | ABHD4 inh | rCAG binder | DAGLB inhibitor | LEDGF integ inh | HTRA1 inh | PRMT1 inh | PRMT1 inh conf | others
COc1ccccc1C=C1C(=O)NC(=S)NC1=O | - | - | - | - | - | 29.6 | 38.7
CCOC(=O)c1cc(CC)sc1/N=C/C1C(=O)NC(=S)NC1=O | - | - | - | - | - | 41 | -
CN(C)c1ccc(/C=C2/C(=O)NC(=O)N(Cc3ccco3)C2=O)cc1 | - | - | - | 66 | - | 29 | - | IN multimer act=-;TRFRET interf=-;IN-LEDGF confirm=14
Cc1[nH]c2ccc(OC(F)(F)F)cc2c1CCNCc1ccc(Cl)cc1 | 42 | - | - | - | - | - | . | ABHD4 confirm=31
CCOc1ccc(N2C(=O)NC(=O)/C(=C\c3cc(OC)c(OC)cc3[N+](=O)[O-])C2=O)cc1 | . | . | - | . | - | . | .
CCCCn1c(NC(=O)c2ccco2)c(C(=O)OCC)c2nc3ccccc3nc21 | - | - | - | 30 | - | 41 | - | IN multimer act=-;TRFRET interf=-;IN-LEDGF confirm=62
CCOC(=O)CC(SP1(=S)OCC2(CCCCC2)CO1)C(=O)OCC (stereo unspecified) | - | - | - | - | - | 25 | -
CN(CC=CCN(C)P(=S)(N1CC1)N1CC1)P(=S)(N1CC1)N1CC1 | - | - | - | - | - | 51.5 | -
COC(=O)C1=C(c2ccc(F)cc2OCc2ccccc2)C[C@@H]2CC[C@H]1N2C(=O)NCc1ccc(OC)cc1 | - | - | - | - | - | - | .
CCN(CC)c1ccc(/C=C2/C(=O)NC(=O)N(Cc3ccco3)C2=O)cc1 | - | - | - | 71 | - | 30 | - | IN multimer act=-;TRFRET interf=-;IN-LEDGF confirm=30
S=C=Nc1cccc(C2(N3CCCCC3)CCCCC2)c1 | - | - | - | - | - | - | .
Cc1cc(C)c(C)c(C(O)(C(=O)O)c2ccccc2)c1C (stereo unspecified) | - | - | - | - | - | - | .
CCOC(=O)c1c(N)n(Cc2ccco2)c2nc3ccccc3nc12 | - | - | - | - | - | - | .
CC1CC(OP(O)(=S)c2ccc(N(C)C)cc2NC(=O)c2cccs2)CC(C)(C)C1 (stereo unspecified) | 41 | - | - | - | - | - | . | ABHD4 confirm=50
O=C1NC(=S)NC(=O)C1=Cc1cccn1-c1ccc(O)cc1 | - | - | - | 33 | - | 42 | 68 | IN multimer act=10;TRFRET interf=-;IN-LEDGF confirm=73
Cn1c(O)c(C(c2ccccn2)c2c(O)n(C)c(=S)n(C)c2=O)c(=O)n(C)c1=S | - | - | - | - | - | 27.4 | -
O=C1N(c2nncs2)CCN1[N+](=O)[O-] | - | - | - | - | - | - | .
C1=C(c2ccccc2)CCNC1 | - | - | - | - | - | - | .
